Sampled rows, rich in hits. Any-hit rate of the full collection: about 1.6%.
HGIII-sPLA2 inh: Blocks human group III sPLA2 activity | QFRET BODIPY PC-A2 liposome hydrolysis, fluorescence | inhibition, % at 12.2 µM | 0.56% of 370,000 active | AID 743126 | Q9NZ20;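 active = inhibition above mean plus 3 SD of compounds lying within the high and low control bounds, cut at about 19% in these data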
Target sequence (Q9NZ20 whole entry, looked up): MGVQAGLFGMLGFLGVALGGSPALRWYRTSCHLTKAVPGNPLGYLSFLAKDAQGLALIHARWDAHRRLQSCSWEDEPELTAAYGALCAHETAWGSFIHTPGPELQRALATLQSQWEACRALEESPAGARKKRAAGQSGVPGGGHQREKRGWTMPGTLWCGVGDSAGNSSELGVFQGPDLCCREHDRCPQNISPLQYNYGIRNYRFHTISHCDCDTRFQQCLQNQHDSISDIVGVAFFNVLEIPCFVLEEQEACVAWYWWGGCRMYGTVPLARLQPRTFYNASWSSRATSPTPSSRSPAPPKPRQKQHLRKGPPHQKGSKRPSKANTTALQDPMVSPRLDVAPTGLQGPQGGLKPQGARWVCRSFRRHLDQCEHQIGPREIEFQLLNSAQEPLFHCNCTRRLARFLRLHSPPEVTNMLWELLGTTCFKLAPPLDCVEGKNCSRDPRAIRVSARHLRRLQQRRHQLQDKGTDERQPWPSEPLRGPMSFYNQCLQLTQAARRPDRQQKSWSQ
PLC-gamma1 inh: PLC-gamma1 (human) inhibition, primary screen; inhibition, % at 12.2 µM; 0.84% of 370,000 active; purified PLC-gamma1, fluorogenic substrate, fluorescence; P19174
proCasp7 act: counter-screen for procaspase-3 activators: activators of human procaspase-7 | P55210 | recombinant procaspase-7, Ac-DEVD-pNA absorbance 405 nm; D23A/D198A/D206A triple mutant, cannot self-cleave; scale: DMSO 0, 5 µM enzyme 100 | activation, % at 8.5 µM | 0.093% of 330,000 active | AID 463210;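 active = percent activation above the screen-wide mean plus 3 SD, cut at about 25% in these data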
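Material: Procaspase-7 triple mutant (PC-7 D3A) | Quantity: 2 µM procaspase-7 mutant as dispensed | Reagent: DEVD-pNA substrate | Times: 1 h preincubation, 2 h reaction | Technique: 405 nm absorbance of p-nitroaniline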
PLC-beta3 inh: blocks human PLC-beta3 enzyme activity; Purified PLC-beta3, fluorogenic substrate, fluorescence; inhibition, % at 12.2 µM; 0.18% of 370,000 active; in the data active = inhibition above about 11%
procasp3 activ: activators of human procaspase-3 | recombinant procaspase-3 D3A, Ac-DEVD-pNA absorbance 405 nm | 0.11% of 330,000 active | P42574 | activation, % at 8.5 µM;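 active = activation above the mean of all tested compounds plus 3 SD, cut at about 21% in these data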
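System: Procaspase-3 D3A mutant. Medium: Zinc-free 300 mM NaCl, 50 mM HEPES, 0.01% Triton X-100. Schedule: 1 h preincubation plus 2 h reaction at 25 °C. Measured by: 405 nm absorbance of p-nitroaniline, reads at 0 and 120 min. Read-out: percent activation relative to control range.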
PLCgamma1 ctr: PLC-gamma1 inhibition, counter-screen for PLC-beta3 hits | shares compounds with PLC-gamma1 inh | 3.1% of 3,300 active | AID 743258 | purified PLC-gamma1, fluorogenic substrate, fluorescence | inhibition, % at 12.3 µM
PLCb3 confirm: confirmation of human PLC-beta3 inhibitors; shares compounds with PLC-gamma1 inh; purified PLC-beta3, fluorogenic substrate fluorescence; inhibition, % at 12.3 µM; 1% of 3,300 active; AID 743261; in the data active = inhibition above about 11%
Hits are given with their value; i = inactive; nt = not tested or not shown. Cut-off read from the data, not from the text of the source, unless noted: active = inhibition above about 9.5%; inactive = the rest.

SMILES | HGIII-sPLA2 inh | PLC-gamma1 inh | proCasp7 act | PLC-beta3 inh | procasp3 activ | PLCgamma1 ctr | PLCb3 confirm
C#CCN(C[C@@H]1[C@@H](OC(=O)NC2CCCC2)[C@@H](OC(=O)NC2CCCC2)CN(C(=O)OC(C)C)N1C(=O)OC(C)C)S(=O)(=O)c1ccc(C)cc1 | i | 11 | nt | i | nt | i | i
C/C(=N\Nc1ccc([N+](=O)[O-])cc1[N+](=O)[O-])C(C)(C)C(C(=O)O)C(=O)O | i | 11 | i | i | i | i | i
CCOc1ccc(NC(=O)CN(C)C(=O)CN2C(=O)c3ccc([N+](=O)[O-])cc3C2=O)cc1OCC | i | i | nt | i | nt | nt | nt
CSc1nc2c(=O)[nH]cnc2s1 | i | i | nt | i | nt | nt | nt
CCc1ccc(C(=O)Nc2nc3ccccc3[nH]2)cc1 | i | i | i | i | i | nt | nt
COc1ccc(C2=NN(c3ccccc3)C(c3ccc(OC)c(OC)c3)C2)cc1 (stereo unspecified) | i | i | i | i | i | nt | nt
COc1cc(/C=C/C(=O)O)cc(S(=O)(=O)NCCCC(=O)O)c1OC | i | i | i | i | i | nt | nt
COc1cc(C(=O)Nc2ccc(Br)cc2C(=O)c2cc(OC)c(OC)c(OC)c2)cc(OC)c1OC | i | 15.5 | i | i | i | i | i
O=C(Cc1cccs1)Nc1nc(-c2ccc(F)c(F)c2)cs1 | i | i | i | i | i | nt | nt
COCCNC(=O)c1c(N)[nH]c(C(=O)c2ccc(Br)cc2)c1-c1ccc(Br)cc1 | i | i | nt | i | nt | nt | nt
CNC(=S)N/N=C(\C)c1ccc2c(c1)OCCO2 | i | 15 | i | i | i | i | i
COC(=O)C1=C(C)N(Cc2ccccc2)C(=S)NC1c1ccc(Br)cc1 (stereo unspecified) | i | 9.7 | nt | i | nt | i | i
C/C(=N\N1CCN(c2ccc(Cl)cc2)CC1)c1cccc([N+](=O)[O-])c1 | i | i | i | i | i | nt | nt
CCN(CC)C(=O)c1[nH]cnc1C(=O)N[C@H](C)c1ccccc1 | i | i | i | 14 | i | i | i
COc1ccc(C2CC(c3cccc(Br)c3)=NN2c2ccc(S(N)(=O)=O)cc2)cc1 (stereo unspecified) | i | i | i | i | i | nt | nt
Cc1ccccc1NC(=S)NCC(c1cccnc1)N1CCOCC1 (stereo unspecified) | i | i | i | i | i | nt | nt
CCNC(=O)c1cc2c(c(-c3cccc(-c4cccnc4)c3)n1)[C@H](CCO)N(S(C)(=O)=O)C2 | i | i | nt | i | nt | nt | nt
O=C(O)c1ccc(N2N=C(c3ccccc3)CC2c2ccccc2)cc1 (stereo unspecified) | i | i | i | i | i | nt | nt
COc1ccc2oc(C(=O)OCC(=O)Nc3cc(S(=O)(=O)N4CCOCC4)ccc3C)c(C)c2c1 | i | i | i | i | i | nt | nt
O=C(CCc1ccccc1)Oc1ccccc1[N+](=O)[O-] | i | 13 | i | i | i | i | i
N#CCOc1nc(N2CCOCC2)nc(N2CCOCC2)n1 | i | 10.0 | i | i | i | i | i
O=C(NC1=NCCS1)C12CC3CC(CC(C3)C1)C2 | i | i | i | 11 | i | i | i
NCCCC[C@@H]1NC(=O)[C@H](CCC(=O)O)NC(=O)c2cc([N+](=O)[O-])cc(I)c2OCC[C@@H](C(N)=O)NC1=O | nt | nt | i | nt | i | nt | nt
O=c1c2ccc(Cl)cc2[nH]c(=S)n1CCCN1CCOCC1 | i | i | i | 12 | i | i | i
O=C(NNC(=S)NC(=O)c1cccnc1)c1ccc(F)cc1 | i | i | i | i | i | nt | nt
Cc1cccc(C)c1Nc1ncnc2ccccc12 | i | 9.7 | i | i | i | i | i
COc1ccc(CCNC(=O)Nc2nc(C(N)CCc3ccccc3)cs2)cc1OC (stereo unspecified) | i | i | nt | i | nt | nt | nt
CCN(CC)c1ccc(/C=N/NC(=O)c2cccc(S(=O)(=O)Nc3ccccc3OC)c2)cc1 | i | i | i | i | i | nt | nt
CCOc1ccc(C(=O)Nc2ccc3c(c2)OCCO3)cc1OC | i | i | i | i | i | nt | nt
O=C1NC(=O)C(=Cc2ccccc2)N1 | i | i | nt | 11.5 | nt | i | i

Assay outcomes: PubChem, The Scripps Research Institute Molecular Screening Center
